Measurements pooled from the literature.
SLC10A2: Ileal sodium/bile acid cotransporter (SLC10A2, Homo sapiens, UniProt Q12908)
CSNK1A1: Casein kinase I isoform alpha (CSNK1A1, Homo sapiens, UniProt P48729)
SETD7: Histone-lysine N-methyltransferase SETD7 (SETD7, Homo sapiens, UniProt Q8WTS6)
HSD11B1: 11-beta-hydroxysteroid dehydrogenase 1 (HSD11B1, Homo sapiens, UniProt P28845)
CNR2: Cannabinoid receptor 2 (CNR2, Homo sapiens, UniProt P34972)

SMILES	target	test	system	setting	inhibition [%]
CC(=O)N[C@H]1CSSC[C@@H](C(=O)N[C@@H](Cc2c[nH]c3ccccc23)C(N)=O)NC(=O)[C@H](Cc2ccccc2)NC(=O)[C@H](CCCNC(=N)N)NC1=O	Melanocortin receptor 5 (MC5R, Homo sapiens, UniProt P33032)	ligand displacement, radioligand		10 µM, 40 min	0
CC(C)(C#N)c1cc(Cn2cncn2)cc(C(C)(C)C#N)c1	SLC10A2	transporter uptake, inhibitor, radiometric		1 mM	36.8
CN(C)C1CCN(CC#Cc2nn(C3CCCC3)c3nc(NCc4ccccc4)ncc23)C1 (stereo not shown)	CSNK1A1	enzyme activity, inhibitor, FRET		10 µM	1
Cc1cn([C@H]2C[C@H](N=[N+]=[N-])[C@@H](CO)O2)c(=O)[nH]c1=O	SLC10A2	transporter uptake, inhibitor, radiometric		1 mM	< 10
O=C1C=C2CC3(O)COc4c(ccc(O)c4O)C3=C2C=C1O (stereo not shown)	SETD7	cell-free assay		10 µM	28
N#Cc1cc(Cn2c(N3CCCC3)nc3ccccc32)ccc1F	D(1B) dopamine receptor (DRD5, Homo sapiens, UniProt P21918)	ligand displacement		10 µM	48.7
CCC(C)(C)C(=O)O[C@H]1C[C@@H](C)C=C2C=C[C@H](C)[C@H](CC[C@@H]3C[C@@H](O)CC(=O)O3)[C@H]21	HSD11B1	enzyme activity, inhibitor		20 µM, lysate	< 40
COc1cc(NC(C)=O)c(Cl)cc1C(=O)Nc1nccs1	CNR2	cell-free assay		10 µM	25
Ic1cccc2cnccc12	Protein mono-ADP-ribosyltransferase PARP6 (PARP6, Homo sapiens, UniProt Q2NL67)	enzyme activity, inhibitor		10 µM	11
NS(=O)(=O)c1cc2c(cc1Cl)NCNS2(=O)=O	SLC10A2	transporter uptake, inhibitor, radiometric		1 mM	25.8
O=C1C=CC(=O)c2c(O)cccc21	SETD7	cell-free assay		10 µM	13
O=C(c1ccc(Cl)cc1)N(Cc1ccccc1)C1CCCCC1	CNR2	cell-free assay		10 µM	41.6
CN1CCC(=C2c3ccccc3Sc3ccccc32)CC1	SETD7	cell-free assay		10 µM	41
CN(C)CCCN1c2ccccc2Sc2ccc(Cl)cc21	HSD11B1	enzyme activity, inhibitor		20 µM, lysate	< 40
COc1cc(NC(C)CCCN)c2ncccc2c1 (stereo not shown)	SETD7	cell-free assay		10 µM	-19
C=CCSCC1Nc2cc(Cl)c(S(N)(=O)=O)cc2S(=O)(=O)N1 (stereo not shown)	SLC10A2	transporter uptake, inhibitor, radiometric		1 mM	57.9

SMILES	target	test	system	setting	inhibition [%]
CN1CC(Oc2cnc(C#N)cc2-c2ccn3nc(NC(=O)C4CC4)cc3c2)C1	Phosphatidylinositol 5-phosphate 4-kinase type-2 alpha (PIP4K2A, Homo sapiens, UniProt P48426)	enzyme activity, inhibitor		1 µM	3
CN1CCN(CCCOc2ccc(=O)n(-c3ccc(Cl)c(Cl)c3)n2)CC1	CNR2	ligand displacement		1 µM	27.4
O=C(Oc1cc(O)cc2c1C[C@@H](OC(=O)c1cc(O)c(O)c(O)c1)[C@@H](c1cc(O)c(O)c(O)c1)O2)c1cc(O)c(O)c(O)c1	SETD7	cell-free assay		10 µM	28
NS(=O)(=O)c1cc2c(cc1Cl)N=CNS2(=O)=O	SLC10A2	transporter uptake, inhibitor, radiometric		1 mM	25.3
CCN(c1cc(C#CCN2CCOCC2)cc(C(=O)NCc2c(C)cc(C)[nH]c2=O)c1C)[C@H]1CC[C@H](N(C)CCOC)CC1	SETD7	enzyme activity, inhibitor		1 µM	6
CC(CCc1ccccc1)NCC(O)c1ccc(O)c(C(N)=O)c1 (stereo not shown)	SLC10A2	transporter uptake, inhibitor, radiometric		1 mM	38.6
Cc1cc(-c2ccc(/N=N/c3ccc4c(S(=O)(=O)O)cc(S(=O)(=O)O)c(N)c4c3O)c(C)c2)ccc1/N=N/c1ccc2c(S(=O)(=O)O)cc(S(=O)(=O)O)c(N)c2c1O	SETD7	cell-free assay		10 µM	101
O=C(O)c1ncccc1O	72 kDa type IV collagenase (MMP2, Homo sapiens, UniProt P08253)	enzyme activity, inhibitor, fluorescence		1 mM	~50
CCOC(=O)C1=C(COCCN)NC(C)=C(C(=O)OC)C1c1ccccc1Cl (stereo not shown)	SLC10A2	transporter uptake, inhibitor, radiometric		1 mM	95.5
O=C(O)CCCCCCCCCCCC[C@@H]1C=CCC1	SETD7	cell-free assay		10 µM	-48
CCN1CCN(Cc2ccc(NC(=O)c3ccc(C)c(/C=C/c4cnc5[nH]ccc5c4OC)c3)cc2C(F)(F)F)CC1	CSNK1A1	target engagement in cells, inhibitor, chemoproteomics	A-375	5 µM	-58.8
Cc1ccc(Nc2nccc(N(C)c3ccc4c(C)n(C)nc4c3)n2)cc1S(N)(=O)=O	G protein-coupled receptor kinase 5 (GRK5, Homo sapiens, UniProt P34947)	enzyme activity, inhibitor		0.3 µM	-6
CN(C)c1ccc(C(=C2C=CC(=[N+](C)C)C=C2)c2ccc(N(C)C)cc2)cc1	SETD7	cell-free assay		10 µM	59
CCCCc1oc2ccccc2c1C(=O)c1cc(I)c(OCCN(CC)CC)c(I)c1	HSD11B1	enzyme activity, inhibitor		20 µM, lysate	< 40
C[C@H]1C[C@@H]2[C@H]([C@@H](O)C[C@@]3(C)[C@H]2CC[C@]3(O)C(=O)CO)[C@@]2(C)C=CC(=O)C=C12	SLC10A2	transporter uptake, inhibitor, radiometric		1 mM	< 10
